From PMC9860304 (Proceedings of the National Academy of Sciences of the …, 2022) come the findings set out here.

For this assay, the system named is RAN translation of r(G4C2)^exp. The assay can be described thus: RAN translation assay in HEK293T cells co-transfected with. The class given is cell-based. The note with it: read-out: IC50 for inhibition of RAN translation, approximate values. A digest of the protocol: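 HEK293T cells in DMEM/10% FBS at ~80% confluency were co-transfected with (G4C2)66-no ATG-GFP and an mCherry control plasmid, reseeded, and dosed 2 h later. After 24 h with compound, cells were lysed in 100 mM potassium phosphate pH 7.8 with 0.2% Triton X-100. GFP (ex 485/20, em 528/20) and mCherry (ex 530/25, em 590/35) were read, and the untransfected-cell-background-corrected GFP/mCherry ratio was used.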

As for `Cc1c2ccnc(C(=O)NCCN(C)C)c2cc2c3cc(O)ccc3n(C)c12` [Compound 2], the 50% inhibitory concentration (IC50) was about 300 nM.
